Screens from PubChem BioAssay.
This is one part of a sample in which hits are shown more often than they occur.
INS promoter act: activators of insulin promoter-driven GFP, primary screen, imaging, TRM-6 cells (human fetal islet line), eGFP reporter, cell count | plate-scaled: unstimulated 0, stimulated control 100 | activation, % at 2 µM | hit rate 0.81% among 130,000;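 active means activation at 2 µM above a set limit, confirmed on inspection of the cell images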;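 further: share of cells whose green reporter signal exceeds an intensity cutoff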
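Assay system: TRM-6 human fetal islet cells, insulin promoter–eGFP reporter; Also added: 0.75 µM tamoxifen as reporter inducer; Schedule: 15 h tamoxifen pre-treatment, 48 h compound treatment at 37 °C; Signal: fixed-cell fluorescence microscopy, eGFP plus Hoechst; Read-out: percent activation from GFP-positive cell fraction; Control set: stimulated and unstimulated wells.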
* hit, by the source's call.

SMILES	INS promoter act
CC1CCCCN1C(=O)COc1ccccc1F (stereo unspecified)	0
CCN(CC)c1ccc(/C=C2\C(=O)c3ccc(C(=O)O)cc3C2=O)cc1	0
COc1ccc(CCc2nnc(CCC(=O)NCCc3ncccc3C)o2)cc1	4
COc1ccccc1/C=C/C(=O)NC(=S)N(C)C1CCCCC1	-5
CC(=O)Nc1nc(NC(=O)/C=C/c2ccccc2)n(-c2ccccc2)n1	-6
CN=C(Nc1ccc(Cl)cc1)c1ccc(C(F)(F)F)cc1	-7
COCCNCC(=O)N1CCCCCC1	0
CC(C)CNC(=O)CSc1nc2nn(-c3ccccc3)c(=O)c-2c2n1CCCCC2	467*
COc1ccc(S(=O)(=O)n2nc(C)cc2C)c(C)c1C	-7
CCc1nc(SCC(=O)Nc2nnc(CC)s2)c2c(C)c(C)sc2n1	254*
CCN(CC)S(=O)(=O)c1cccc(-c2n[nH]c(=S)n2/N=C/c2ccc(Br)cc2)c1	438*
O=C(Nc1cccc2cccnc12)c1ccc2c(c1)OCCO2	7
CN1C(=O)CC(C(=O)O)SC1=Nc1cccc(C(F)(F)F)c1 (stereo unspecified)	30
Cc1ccc(C)n1-c1ccc(C(=O)NN=C2CCCC2)cc1	-9
CN1/C(=N\O)c2cccc3cccc1c23	7
O=S(=O)(c1ccccc1)N1CC=C(c2ccccc2)CC1	-6
CCCN1C(=O)/C(=C\C=C2/Sc3ccccc3N2CC)SC1=S	388*
CCOC(=O)c1c(NC(=O)COC(=O)CNC(=O)c2ccco2)sc(C(C)=O)c1C	-5
CN(C(=S)NC(=O)c1ccccc1Br)C1CCCCC1	223*
NC(=O)c1noc(C(=O)N(CC(=O)NC2CCCC2)Cc2ccc3c(c2)OCO3)c1N	456*
CCOC(=O)c1ccc(NC(=O)CSc2ccc(-c3ccncc3)nn2)cc1	8
COc1cc(/C=N/NC(=O)c2ccoc2C)cc(OC)c1OC	3
Cc1ccccc1/C=N/Nc1ccnc2cc(Cl)ccc12	-80
CCOc1ccc(CNC(=S)N/N=C\c2ccc([N+](=O)[O-])cc2)cc1	0
O=S(=O)(NC1CCCCC1NS(=O)(=O)c1ccc(F)cc1)c1ccc(F)cc1 (stereo unspecified)	513*
SMILES	INS promoter act
Cc1oc(-c2ccc(Cl)cc2)nc1CN1CCC(C(=O)NCc2cccs2)CC1	-3
O=C(OC(C(=O)NCc1ccc2c(c1)OCO2)c1ccncc1)c1ccc(Cl)nc1 (stereo unspecified)	5
COc1ccc(NS(=O)(=O)c2cccc(NC(=O)c3cnccn3)c2)cc1Br	-5
Cc1cc(N=Nc2ccccc2)c(NCC(O)C(O)C(O)CO)cc1C (stereo unspecified)	-82
CCOc1ccc2c(c1)C(C)=CC(C)(C)N2C(=O)Nc1ccccc1	81*
CCn1c(Cc2ccccc2)nnc1SCC(=O)Nc1ccc(OC)cc1	7
Cc1cc(C)c(NC(=O)CN2C(=O)NC3(CCCCC3)C2=O)c(C)c1	-6
CC(c1ccccc1)n1cc(C(=O)NCc2cccnc2)nn1 (stereo unspecified)	0
CC1=C(C(=O)OCC2CCCO2)C(c2ccc(Cl)cc2)NC(=O)N1 (stereo unspecified)	-9
COc1cc(CNCc2cccs2)ccc1OCC(=O)NC(C)(C)C	125*
C=CCNC(=O)CN(c1cccc(Br)c1)S(C)(=O)=O	3
O=C(Nc1nc(SCc2ccc(F)cc2)ns1)c1ccco1	94
CC(NC(=O)CSc1nc(=O)cc(N)n1-c1ccccc1)c1ccccc1 (stereo unspecified)	-7
O=C(COC(=O)Cc1cccc(C(F)(F)F)c1)Nc1ccc2c(c1)OCCO2	-5
Cc1cc(C2C(C#N)=C(N)SC(N)=C2C#N)c(C)s1	185
Cc1ccc2nc(C(=O)N3CCc4c([nH]c5ccccc45)C3c3ccccn3)cn2c1 (stereo unspecified)	7
CS(=O)(=O)N(CC(N)=O)c1cccc(Br)c1	514*
CCn1nc(C(=O)OC(C(=O)c2c[nH]c3ccccc23)c2ccccc2)c2ccccc2c1=O (stereo unspecified)	-9
COc1ccccc1NC(=O)CSc1nnc(-c2ccncc2)o1	-7
O=C(COC(=O)CC12CC3CC(CC(C3)C1)C2)Nc1cccnc1Cl	-5
CCOc1ccc(CN2C(=O)c3ccccc3C2C(=O)NCc2cccnc2)cc1 (stereo unspecified)	164
O=C(CSc1nc2ccccc2[nH]1)N1CCN(S(=O)(=O)c2ccc(Cl)cc2)CC1	97*
COC(=O)c1ccccc1N1C(=O)C2C(C1=O)C1C=CC2C12CC2 (stereo unspecified)	164*
O=C(Nc1ccc([N+](=O)[O-])cc1)Nc1nc(-c2ccc(Cl)s2)cs1	-78
O=C(CN1CCc2ccccc2C1)Nc1ccc(F)cc1F	-6
SMILES	INS promoter act
CCOC(=O)N1CCN(C(=O)/C=C/c2cccc([N+](=O)[O-])c2)CC1	0
CC(C)(C)NC(=O)/C(=C/c1ccccc1F)NC(=O)c1ccc([N+](=O)[O-])cc1	0
COc1ccc(-c2csc(-c3cc4ccccc4oc3=N)n2)cc1	0
CCOC(=O)COc1ccc2c3c(c(=O)oc2c1C)CCC3	519*
Cc1cc2nc3c(c(C(F)(F)F)n2n1)CCCC3	0
CCS(=O)(=O)c1ccc(O)c(NC(=O)c2cc(OC)c(OC)c(OC)c2)c1	0
N#Cc1cccc(NC(=O)CSc2ccccc2)c1	-9
CC1CN(C(=O)C2(C)CC2(Cl)Cl)CC(C)O1 (stereo unspecified)	8
CCOC(=O)c1cc(-c2ccc(OC(F)F)cc2)nc2c1c(=O)[nH]c(=O)n2C	2
CC12CCC(C(=O)Nc3cc(Cl)ccc3Cl)(C(Br)C1=O)C2(C)C (stereo unspecified)	-3
CC1CCN(C(=O)CSc2nnc(Cc3cccn3C)n2-c2ccc(F)cc2)CC1	-71
O=C(c1cc2sccc2n1Cc1ccccc1)N1CCN(c2nc3ccccc3s2)CC1	0
CCOC(=O)CN1C(=O)S/C(=C/c2cc(C)n(C)c2C)C1=O	2
COc1ccc(CCn2nnnc2C(CC(C)C)N2CCN(c3ncccn3)CC2)cc1OC (stereo unspecified)	-7
COc1cc2c(cc1OC)C(C(=O)Nc1cccc(C)n1)C(c1cccnc1)N(C)C2=O (stereo unspecified)	0
COc1cc(S(=O)(=O)NCC2OCCc3ccccc32)ccc1-n1cnnn1 (stereo unspecified)	3
C/C(CC(=O)Nc1ccc(OCc2ccccc2)cc1)=N\NC(=O)C(=O)Nc1ccc(C)c(Cl)c1	8
CN1CC=C2C(C#N)=C(N)C(C#N)(C#N)[C@H](c3cccc(Cl)c3)C2C1 (stereo partly specified)	7
CCOC(=O)c1nn(-c2ccc(Cl)cc2)c2nnc(Cc3ccccc3)c(=O)n12	-3
CCc1cccc(C)c1NC(=S)NCc1cccn1C	0
CC1CCCC(C)N1C(=O)c1cc2ncc(CCCl)cn2n1 (stereo unspecified)	0
CCCCCNC(=O)c1cc(S(=O)(=O)N2CCCCC2)ccc1F	254*
COc1ccc(CNC(=O)C/C(C)=N/NC(=O)COc2ccc(C)cc2Br)cc1	3
Cc1nc(N)sc1N=Nc1ccc(Br)cc1	0
